According to PubChem BioAssay AID540295 (The Scripps Research Institute Molecular Screening Center, 2011):
The campaign covered roughly 360,000 compounds. About 1,700 (0.47%) were called active. The full list was thinned out, with actives kept by preference. Values without a mark were called inactive.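 The calls were made as follows: active = inhibition above its plate's cutoff, the mean of tested wells on that plate plus 3 SD (cut at about 29% in these data); inactive = the rest.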

Molecular target: Melanocortin receptor 4 (Homo sapiens) (UniProt P32245)
Assay: blockers of MC4R Gs-cAMP response – cell-based, TR-FRET, antagonist arm of biased-ligand search, primary screen (AID 540295);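 also: 0% = Melanotan II alone and 100% = Melanotan II plus saturating MCL0020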
Settings: MC4R-expressing cells, MTII-stimulated cAMP, LANCE TR-FRET; at 6.5 µM; hits give high values
Outline: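 System – human MC4R-expressing U2OS cells · Also added – Melanotan II · Dosing – one concentration, 6.5 µM nominal · Timing – 30-min compound, 1-h challenge, 1-h detection, room temperature · Measured by – Eu-cAMP/anti-cAMP TR-FRET, emission 671 nm · Replicates – singlicate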

Chain of Melanocortin receptor 4 (Homo sapiens) (P32245 whole entry, looked up): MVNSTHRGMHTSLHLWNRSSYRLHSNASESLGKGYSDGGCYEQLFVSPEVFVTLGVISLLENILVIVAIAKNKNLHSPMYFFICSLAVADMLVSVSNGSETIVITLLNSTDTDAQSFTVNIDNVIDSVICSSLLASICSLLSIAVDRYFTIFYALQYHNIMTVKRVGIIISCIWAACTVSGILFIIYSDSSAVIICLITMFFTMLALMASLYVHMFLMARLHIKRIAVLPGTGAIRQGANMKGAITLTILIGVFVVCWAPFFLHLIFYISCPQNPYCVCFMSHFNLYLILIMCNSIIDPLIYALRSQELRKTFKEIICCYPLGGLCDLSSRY

In order of falling inhibition:
1. O=C(Nc1ccccc1)c1nnsc1S(=O)(=O)c1ccc(Cl)cc1  22.3%
2. COc1cccc(NC(=O)Cn2c3ccccc3c3nc4n(c(=O)c32)CCS4)c1  19.8%
3. COC(=O)c1ccccc1NC(=O)Cc1ccccc1OC  18.4%
4. COc1ccccc1-c1nnc(NC(=O)c2cccc(N3C(=O)CCC3=O)c2)o1  17.9%
5. Cc1c(CCC(=O)O)c(=O)oc2c(C)c(OCc3ccccc3Cl)ccc12  17.1%
6. CC(=O)c1ccccc1NC(=O)COC(=O)C1COc2ccccc2O1 (stereo unspecified)  16.3%
7. Cc1ccc(S(=O)(=O)N(CC(=O)N/N=C/c2ccc(F)cc2)c2cccc3cccnc23)cc1  15.1%
8. COC(=O)/C(=C1\Oc2ccc(C(C)(C)C)cc2S1)C(F)(F)F  13.2%
9. O=C(Nc1ccc(S(=O)(=O)Nc2nccs2)cc1)c1cccc(S(=O)(=O)N2CCOCC2)c1  13.1%
10. O=C(Nc1nn(Cc2ccccc2F)cc1Br)c1cccs1  11.3%
11. O=C1c2ccccc2S(=O)(=O)c2cc(N3CCN(c4ccccn4)CC3)ccc21  11.1%
12. COC(=O)COc1ccc2c(=O)c(Oc3ccccc3Br)coc2c1  11%
13. Cc1nn(Cc2ccc(F)cc2)c(C)c1NC(=O)c1noc2c1CCc1ccccc1-2  10.4%
14. CCCc1cc(=O)[nH]c(SCC(=O)Nc2ccc(C(=O)Nc3ccccc3OC)cc2)n1  10.3%
15. O=C(COC(=O)CSc1ccccc1)Nc1ccc(F)cc1F  9.52%
16. CC/C(Cc1ccccc1)=N/NC(=O)CCn1nnc2ccccc21  9.16%
17. CC(C)CC(=O)Nc1cc(C(F)(F)F)ccc1N1CCOCC1  8.93%
18. Cn1ccs/c1=N\S(=O)(=O)c1ccc(C(C)(C)C)cc1  8.67%
19. CCO[C@H]1OC(C(=O)Nc2ccccc2)=C[C@@H](C2CC2)[C@@H]1CCCO  8.5%
20. CCOC(=O)c1c(NC(=O)COC(=O)c2ccc(S(=O)(=O)C(F)F)cc2)sc(C(=O)N(C)C)c1C  8.14%
21. CCOc1ccc(CCNC(=O)CN2C(=O)NC3(CCc4ccccc43)C2=O)cc1OCC (stereo unspecified)  7.52%
22. O=C(c1ccc2c(c1)C(=O)N(c1ccc(Cl)cc1)C2=O)N1CCN(c2ccccn2)CC1  7.23%
23. CCOC(=O)C1CCN(Cc2nnc(-c3cccc(Br)c3)o2)CC1  7.07%
24. CCCC/C(C)=N/NC(=O)NC1CCCCC1  6.08%
25. COc1cc(C(=O)NCc2ccc(-n3cccc3)cc2)cc(OC)c1OC  5.76%
26. COc1ccc2oc(=O)cc(CN3CCOCC3)c2c1  5.75%
27. O=S(=O)(c1ccc(SCc2ccc(Br)cc2)nc1)N1CCOCC1  5.21%
28. Cc1cccc(-c2cnc(C(O)c3ccc4ccccc4c3)[nH]2)c1 (stereo unspecified)  5.06%
29. COc1ccc(N2C(=O)CC(N3CCC(C(N)=O)CC3)C2=O)cc1 (stereo unspecified)  5.05%
30. O=C(NCc1ccccc1)C1=C[C@@H](C2CCCCC2)C[C@@H](OCc2ccc(CO)cc2)O1  4.66%
31. Cn1c(=O)[nH]c(=O)c2c1nc(CN1CCN(c3ccccc3F)CC1)n2CCc1ccccc1  4.45%
32. Cc1coc2cc3oc(=O)c(CCC(=O)O)c(C)c3cc12  4.19%
33. COc1cccc(NC(=O)c2ccccc2N(Cc2ccccc2)S(C)(=O)=O)c1  4.09%
34. COc1cc(S(=O)(=O)Nc2ncn[nH]2)ccc1Cl  3.99%
35. COc1ccc(Cl)cc1NC(=O)NCC1CCN(Cc2ccccc2F)CC1  3.98%
36. O=C(Nc1ccccc1F)c1cc(S(=O)(=O)N2CCCCC2)cs1  3.77%
37. NCCCNC(=S)NCCCN(Cc1ccc(Cl)cc1)c1ccc(Br)cn1  3.71%
38. CCCCOc1ccc(C(=O)N/C(=C/C=C/c2ccccc2)C(=O)N2CCOCC2)cc1  3.43%
39. COC(=O)c1sc(NC(=O)COC(=O)C2CCC2)c(C(=O)OC)c1C  3.01%
40. O=C(CCc1nnc(Cc2ccc3c(c2)OCO3)o1)NCCc1ccccc1Cl  2.77%
41. O=C(NCc1cccnc1)c1cc(S(=O)(=O)N2CCOCC2)c(Cl)cc1Cl  2.73%
42. COCC(=O)Nc1c(C(=O)N2CCCC2)oc2ccccc12  2.6%
43. CCc1nnc(NC(=O)[C@@H](NC(=O)c2cccc(C)c2)C(C)C)s1  2.22%
44. S=C(Cc1ccc(Cl)cc1)N1CCOCC1  2.15%
45. COc1ccc(CCNC(=O)CCCCCNC(=O)N2CCn3c2nc2ccccc23)cc1OC  2.13%
46. CCOC(=O)N1CCN(Cc2nnc(-c3ccccc3Cl)o2)CC1  2.09%
47. O=C(CN1C(=O)NC2(CCCC2)C1=O)Nc1cc(C(F)(F)F)ccc1N1CCOCC1  2.08%
48. Cc1cccc(CN2CCC(CNC(=O)Nc3ccc(F)c(Cl)c3)CC2)c1  1.8%
49. CCOC(=O)c1c(C(C#N)C#N)cc(C)nc1C  1.49%
50. CC12CCC(=O)C=C1CCC1C2C(O)CC2(C)C1CCC2(O)C(O)CO (stereo unspecified)  1.23%
51. CCCCC1N2CC3([N+](=O)[O-])CN1CC([N+](=O)[O-])(C2)C3(C)C (stereo unspecified)  1.22%
52. FC(F)Oc1ccccc1NC(=S)Nc1cccc(Cl)c1Cl  0.43%
53. COc1cc(C(=O)N2CCOC23CCN(Cc2ccccc2)CC3)cc(OC)c1OC  0.19%
54. Cc1cc(C(=O)N2CCN(c3ccccn3)CC2)c(C)o1  -0.72%
55. COc1ccc(NC(=O)CN2C(=O)NC(C)(c3ccccc3)C2=O)cn1 (stereo unspecified)  -0.87%
56. COc1ccc(OC)c(S(=O)(=O)Nc2c(C)nn(C)c2C)c1  -0.88%
57. Cc1ccc(Cl)cc1-c1ccc(/C=N/n2cnnc2)o1  -0.99%
58. N#Cc1ccc(OCC(=O)Nc2nc(-c3ccccn3)cs2)cc1  -1.39%
59. COc1ccccc1N(CC(=O)Nc1c(C)n(C)n(-c2ccccc2)c1=O)S(=O)(=O)c1ccccc1  -1.81%
60. Cc1ccc(C)c(N2CCN(C(=O)CCc3nc(-c4cccc(C(F)(F)F)c4)no3)CC2)c1  -2.59%
61. S=c1[nH]nc(-c2ccco2)n1/N=C/c1ccc(Br)s1  -2.7%
62. CCOC(=O)COc1nc(C)cc(C(F)(F)F)c1C#N  -2.8%
63. COc1ccc(S(=O)(=O)NC(=O)C2(C)CCN2C(=O)c2ccccc2CCc2ccccc2)cc1 (stereo unspecified)  -3.11%
64. COc1ccc2oc(N)nc2c1  -3.46%
65. CNC(=O)C[C@H]1C(=O)N(c2ccc(OC)cc2)C[C@@H]1Cc1ccccc1  -3.72%
66. CCc1nc2c(OCCOc3ccccc3)cccn2c1N(C)C(=O)c1cccs1  -6.4%
67. CC=CCn1c(SCCCc2ccccc2)nc2c1c(=O)[nH]c(=O)n2C  -6.73%
68. CCC1CCCCN1CCCNC(=O)c1cc2c(Cl)nc3ccccc3c2s1 (stereo unspecified)  -9.04%
69. COc1ccc2c(c1)c1nc3n(c(=O)c1n2CC(=O)Nc1ccccc1)CCS3  -10.3%
70. CCOC(=O)N1CCN(C(=O)c2ccccc2N(Cc2ccccc2)S(=O)(=O)c2ccc(OC)cc2)CC1  -11%
71. C=CCn1c2ccccc2c2nnc(SCc3[nH]c(=O)[nH]c3C(=O)CCCCC(=O)OCC)nc21  -12.2%
72. COc1ccc(NC(=O)C2Cc3c(-c4ccc5c(c4)OCO5)ccnc3O2)cn1 (stereo unspecified)  -23.9%

`CCOC(=O)c1c(NC(=O)CCl)sc(C(=O)N(CC)CC)c1C` was tested, and the inhibition was 32.6% (active).
For `COc1ccc2oc(N)c(C=O)c(=O)c2c1`, the inhibition was 37.6% (active).
With `COc1ccc(/C=N/OCC(=O)N(Cc2ccccc2)c2ccccc2C(=O)O)cc1` the inhibition was 32.2% (active).
In the case of `COc1ccc(-c2nc3n(c(=O)c2C#N)CCS3)c(OC)c1`, the inhibition is reported as 30.9% (active).
For `COc1ccc(NC(=O)/C(Cl)=C(/Cl)S(=O)Cc2ccc(C)cc2)cn1` (stereo unspecified), the inhibition was 57.8% (active).
With `Cc1c(CCC(=O)O)c(=O)oc2cc(OCc3ccc(Br)cc3)ccc12` the inhibition was 29.8% (active).
With `Cc1ccc(-c2nnc(CN3CCN(C)CC3)o2)cc1` the inhibition was 30.6% (active).
`Cc1ccccc1-c1n[nH]c(=S)n1/N=C/c1ccc(-c2ccccc2Br)o1` was tested, and the inhibition was 28.7% (active).
In the case of `O=C(c1ccc2c(c1)N(Cc1ccc(F)cc1)C(=O)c1ccccc1S2(=O)=O)N1CCN(c2ccccn2)CC1`, the inhibition is reported as 30.5% (active).
`COc1cccc(OC)c1C(=O)Nc1c(C(=O)N2CCN(c3ccccn3)CC2)oc2ccccc12` was tested, and the inhibition was 36.6% (active).
With `COc1ccc(C(C)C)cc1S(=O)(=O)Nc1ncn[nH]1` the inhibition was 32.9% (active).
With `O=C(Cn1nnc2ccccc2c1=O)Nc1cc(C(F)(F)F)ccc1N1CCOCC1` the inhibition was 30.3% (active).
`O=C(Nc1nccs1)c1cc(S(=O)(=O)N2CCOCC2)c(Cl)cc1Cl` was tested, and the inhibition was 35.1% (active).
For `COc1ccccc1N(CC(=O)N/N=C(\C)c1ccccc1O)S(=O)(=O)c1ccc(C)cc1`, the inhibition was 33.9% (active).
`CCOC(=O)c1cc(C)nc(S(C)(=O)=O)c1C#N` was tested, and the inhibition was 38.7% (active).
`COc1ccc(N2C(=O)C3C(C2=O)C(C(=O)c2ccccc2)N2CCCC32)cc1` (stereo unspecified) was tested, and the inhibition was 30.8% (active).
`O=C(NCC1CCN(Cc2ccccc2Cl)CC1)Nc1cccc(Cl)c1` was tested, and the inhibition was 29.6% (active).
`COc1ccccc1NC(=O)c1ccc2nc(N3C(=O)CCC3=O)sc2c1` was tested, and the inhibition was 35.1% (active).
For `COc1ccccc1CC(=O)Nc1ccc(F)cc1F`, the inhibition was 28.9% (active).
